These results are taken from ChEMBL document CHEMBL3046176, “Synthesis, crystal structure, and biological activities of 2-cyanoacrylates containing furan or tetrahydrofuran moieties” (2007).

Common to all, as to assay type: functional
The test system of assay [1] is Fusarium graminearum. Kind of assay: Antifungal activity against Fusarium graminearum assessed as inhibition of mycelium growth at 50 mg/L at 26 degC measured after 72 hr. In short, it runs like this: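 Mycelium growth test on agar plates: 1 mL test solution (50 mg/L) mixed with 9 mL agar medium; sterile water in place of test solution for controls. 4 mm inocula cut from margins of actively growing colonies, placed at plate centre, incubated at 26 °C; mycelium diameter measured over 72 h. Inhibition % from mean hyphal diameter against control. Triplicate.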

The test system of assay [2] is Cucumis sativus. Put plainly: Plant growth regulatory activity in Cucumis sativus (cucumber) seed assessed as number of root at 10 mg/L at 26 degC measured after 5 days. The method, boiled down:
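Cucumber seeds were incubated at 26 °C in the dark for 72 h, then 10 cotyledons were excised and treated. Incubation continued at 26 °C in the dark for 5 days. Roots were counted, with water-only controls, in triplicate.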

Assay [3] concerns Digitaria sanguinalis. Kind of assay: Herbicidal activity against hairy crabgrass Digitaria sanguinalis (hairy crabgrass) assessed as herbicidal damage at 1.5 kg/ha measured after preemergence treatment. To be noted: pre-emergence. In short, it runs like this: (§1)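 Seeds were sown in 6 cm boxes of artificial mixed soil, covered with plastic film until emergence, and grown in a greenhouse. Sprays were applied right after sowing (preemergence) or after the first true leaf expanded (postemergence). Controls received the same amount of water/DMF/Tween 20. Above-ground fresh weight was taken 10 days after treatment, in triplicate, as % damage versus control.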

In assay [4] the test system is Medicago sativa. Kind of assay: Herbicidal activity against Medicago sativa (alfalfa) assessed as herbicidal damage at 1.5 kg/ha measured after preemergence treatment. To be noted: pre-emergence. In short, it runs like this:
as §1

In assay [5] the test system is Amaranthus retroflexus. Kind of assay: Herbicidal activity against Amaranthus retroflexus assessed as herbicidal damage at 1.5 kg/ha measured after preemergence treatment. The note with it: pre-emergence. The method, boiled down: as §1
In assay [6] the test system is Medicago sativa. Kind of assay: Herbicidal activity against Medicago sativa (alfalfa) assessed as herbicidal damage at 1.5 kg/ha measured after postemergence treatment. The note with it: post-emergence. The method, boiled down:
as §1

Assay [7] deals with Alternaria solani. Kind of assay: Antifungal activity against Alternaria solani assessed as inhibition of mycelium growth at 50 mg/L at 26 degC measured after 72 hr. In short, it runs like this: (§2)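 Mycelium growth assay on agar. 1 mL test solution (50 mg/L) was poured into a 9 cm plate with 9 mL agar medium. Controls used sterile water in its place. A 4 mm plug from the margin of an actively growing colony was placed in the centre and incubated at 26 °C. Hyphal diameter was measured over 72 h, in triplicate. Inhibition % = (control diameter − treated diameter)/control diameter.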

Assay [8] deals with Mycosphaerella arachidis. Put plainly: Antifungal activity against Mycosphaerella arachidis assessed as inhibition of mycelium growth at 50 mg/L at 26 degC measured after 72 hr. In short, it runs like this:
as §2

Assay [9] deals with Brassica napus. Put plainly: Herbicidal activity against rape Brassica napus (oilseed rape) assessed as herbicidal damage at 1.5 kg/ha measured after postemergence treatment. To be noted: post-emergence. The method, boiled down: as §1
For assay [10], the system named is Digitaria sanguinalis. Kind of assay: Herbicidal activity against hairy crabgrass Digitaria sanguinalis (hairy crabgrass) assessed as herbicidal damage at 1.5 kg/ha measured after postemergence treatment. The note with it: post-emergence. In short, it runs like this:
as §1

Assay [11] has as its system Botryosphaeria berengeriana. Kind of assay: Antifungal activity against Botryosphaeria berengeriana assessed as inhibition of mycelium growth at 50 mg/L at 26 degC measured after 72 hr. In short, it runs like this: as §2
Assay [12] deals with Amaranthus retroflexus. Kind of assay: Herbicidal activity against Amaranthus retroflexus assessed as herbicidal damage at 1.5 kg/ha measured after postemergence treatment. The note with it: post-emergence. The method, boiled down:
as §1

The test system of assay [13] is Brassica napus. Put plainly: Herbicidal activity against rape Brassica napus (oilseed rape) assessed as herbicidal damage at 1.5 kg/ha measured after preemergence treatment. The note with it: pre-emergence. In short, it runs like this:
as §1

Assay [14] concerns Tobacco mosaic virus. Put plainly: Antiviral activity against Tobacco mosaic virus (TMV) inoculated in fresh tobacco leaf at 100 mg/L by half-leaf method. In short, it runs like this: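 Half-leaf method on tobacco leaves at the 5-6 growth stage. Leaves were inoculated with TMV by juice-leaf rubbing at 5.88 × 10-2 µg/mL and cut along the main vein. One half was immersed in test solution and the other in double distilled water for 20 min, then cultured at 25 °C for 72 h, in triplicate. Inhibition = 100(CK − A)/CK, from average lesion counts.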

Assay [15] relates to Cladosporium cucumerinum. Kind of assay: Antifungal activity against Cladosporium cucumerinum assessed as inhibition of mycelium growth at 50 mg/L at 26 degC measured after 72 hr. In short, it runs like this:
as §2

For orientation: inhibition means the percentage by which the read-out fell short of the control. Consider `CCOCCOC(=O)/C(C#N)=C(/NCc1ccc(Cl)nc1)SC`, for which the inhibition at 50 µg/mL in assay [1] amounted to 6.7%; in [7] it was 7.1%; in assay [8] it was 21.4%; in [11], 22.7%; in assay [15] it was 0%. Also, the Activity is given as -3.6% in assay [2] and 18.3% in assay [14]. Moreover, the inhibition at 1500 g/ha in [3] worked out at 18.6%; in assay [4], 1.5%; in [5], 13.7%; in assay [6] it was 41.3%; in [9], 100%; in assay [10], 89.9%. The inhibition at 1500 g/ha was determined as 100% in assay [12] and 68.9% in [13].

Regarding `CCOCCOC(=O)/C(C#N)=C(/C)NCC1CCCO1` (stereo not given), the inhibition at 50 µg/mL in [1] is 10%; in [7] it was 0%; in [8], 44.6%; in [11], 9.1%; in assay [15] it was 13.2%. Further, the results for the Activity in [2] and in assay [14] were -6.6% and 7.5%, respectively. In addition, the inhibition at 1500 g/ha in assay [3] came to 5.7%; in assay [4], 11.3%; in assay [5], 0%; in [6] it was 28.7%; in assay [9], 57.9%; in assay [10], 7.1%. In addition, the inhibition at 1500 g/ha came out at 36.4% in assay [12] and 8.5% in assay [13].

Take `CCOCCOC(=O)/C(C#N)=C(/CC)NCC1CCCO1` (stereo not given): the inhibition at 50 µg/mL in [1] was determined as 20%; in [7] it was 10.7%; in assay [8], 37.5%; in assay [11], 22.7%; in assay [15] it was 15.8%. In addition, the Activity in assay [2] is listed as 2.4%; in assay [14] it was 13.2%. In addition, the inhibition at 1500 g/ha was 0% in [3]; 3% in assay [4]; 8.4% in [5]; 22.2% in assay [6]; 63.7% in assay [9]; 0% in assay [10]. Moreover, the inhibition at 1500 g/ha in [12] worked out at 46.1%; in assay [13], 7.4%.

Consider `CCOCCOC(=O)/C(C#N)=C(\NCC1CCOC1)C(C)C` (stereo not given), for which the inhibition at 50 µg/mL was 0% in assay [1]; 0% in assay [7]; 17.9% in assay [8]; 9.1% in assay [11]; 5.3% in assay [15]. The Activity was 14.4% in assay [2] and 4.9% in assay [14]. For the same molecule, the inhibition at 1500 g/ha was found to be 0% in assay [3]; 2.3% in assay [4]; 12.6% in assay [5]; 41.3% in assay [6]; 88.2% in [9]; 57.6% in assay [10]. In addition, the inhibition at 1500 g/ha in assay [12] was found to be 37.8%; in assay [13], 0%.

On to `CCOCCOC(=O)/C(C#N)=C(\NCC1CCCO1)C(C)C` (stereo not given), for which the inhibition at 50 µg/mL in assay [1] was determined as 33.3%; in assay [7] it was 14.3%; in [8], 28.6%; in [11], 18.2%; in assay [15], 0%. Also, the Activity was 32.5% in assay [2] and 7.2% in [14]. In addition, the inhibition at 1500 g/ha in [3] came out at 40%; in assay [4] it was 20.3%; in assay [5] it was 3.2%; in [6], 60.5%; in assay [9], 97.2%; in [10], 100%. In addition, the inhibition at 1500 g/ha in assay [12] was found to be 100%; in [13] it was 80%.

On to `CCOCCOC(=O)/C(C#N)=C(\NCc1ccco1)C(C)C`, for which the inhibition at 50 µg/mL is 23.3% in assay [1]; 17.9% in assay [7]; 37.5% in assay [8]; 22.7% in assay [11]; 13.2% in assay [15]. Also, the Activity is 2.4% in [2] and 0% in assay [14]. For the same molecule, the inhibition at 1500 g/ha in assay [3] is 37.8%; in [4] it was 4.5%; in assay [5] it was 6.3%; in assay [6], 26.3%; in assay [9], 56.3%; in [10], 0%. Besides, the inhibition at 1500 g/ha worked out at 41.9% in [12] and 3.3% in assay [13].

In the case of `CCOCCOC(=O)/C(C#N)=C(/NCc1ccoc1)SC`, the inhibition at 50 µg/mL is 36.7% in assay [1]; 3.6% in [7]; 12.5% in [8]; 9.1% in assay [11]; 13.2% in assay [15]. For the same molecule, the values for the Activity in assay [2] and in [14] were 14.4% and 8%, respectively. Moreover, the inhibition at 1500 g/ha was found to be 0% in [3]; 16.5% in [4]; 8.4% in assay [5]; 31.1% in [6]; 30.8% in assay [9]; 5.1% in assay [10]. Also, the inhibition at 1500 g/ha in [12] came to 28.8%; in [13], 0%.

Turning to `CCC/C(NCC1CCOC1)=C(\C#N)C(=O)OCCOCC` (stereo not given), the inhibition at 50 µg/mL came to 0% in [1]; 10.7% in assay [7]; 41.1% in [8]; 27.3% in assay [11]; 21.1% in assay [15]. In addition, the Activity in [2] worked out at 5.4%; in assay [14], 9.4%. Besides, the inhibition at 1500 g/ha was 0% in assay [3]; 0% in [4]; 9.5% in [5]; 11.4% in assay [6]; 58.8% in [9]; 1% in assay [10]. In addition, the values for the inhibition at 1500 g/ha in assay [12] and in [13] were 8.1% and 0%, respectively.

As to `CCOCCOC(=O)/C(C#N)=C(/CC)NCC1CCOC1` (stereo not given), the inhibition at 50 µg/mL turned out to be 20% in assay [1]; 17.9% in assay [7]; 39.3% in [8]; 9.1% in assay [11]; 7.9% in assay [15]. In addition, the Activity in assay [2] came out at 41.5%; in assay [14], 7.2%. Further, the inhibition at 1500 g/ha in assay [3] was 0%; in [4], 6%; in assay [5], 4.2%; in assay [6], 25.7%; in [9] it was 68%; in assay [10] it was 11.1%. Also, the results for the inhibition at 1500 g/ha in [12] and in assay [13] were 51.6% and 34.1%, respectively.

For `CCC/C(NCC1CCCO1)=C(\C#N)C(=O)OCCOCC` (stereo not given), the inhibition at 50 µg/mL was determined as 23.3% in assay [1]; 0% in assay [7]; 32.1% in [8]; 4.5% in [11]; 10.5% in assay [15]. For the same molecule, the results for the Activity in [2] and in [14] were 8.4% and 0%, respectively. Besides, the inhibition at 1500 g/ha is 0% in assay [3]; 15% in assay [4]; 0% in assay [5]; 19.2% in assay [6]; 36.3% in [9]; 0% in assay [10]. Besides, the inhibition at 1500 g/ha was determined as 16.4% in assay [12] and 0% in assay [13].
